Key:
[1] = molecular target: Receptor-type tyrosine-protein kinase FLT3 (Homo sapiens, UniProt P36888, D835Y); assay: Inhibition of human partial length FLT3 D835Y mutant (Q580 to Y969 residues) expressed in bacterial expression system using poly [Glu, Try] 4:1 as substrate in presence of [gamma-33P]ATP
In short: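 Recombinant kinase assays were run radiometrically by an outside contract service. Activity was read as 33P incorporation into each kinase's substrate and expressed relative to a DMSO control.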

Aurora kinase B = Aurora kinase B (Homo sapiens, UniProt Q96GD4); assay: Inhibition of wild-type human partial length AURKB (D25 to A303 residues) expressed in mammalian expression system using poly [Glu, Try] 4:1 as substrate in presence of [gamma-33P]ATP
In short: (§1)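 Radiometric assay on recombinant kinase: ³³P incorporation into the kinase substrate was measured and activity was expressed relative to a DMSO control.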

[2] = molecular target: Epidermal growth factor receptor (Homo sapiens, UniProt P00533); assay: Inhibition of wild-type human partial length EGFR (R669 to V1011 residues) expressed in bacterial expression system using poly [Glu, Try] 4:1 as substrate in presence of [gamma-33P]ATP; in short: as §1
[3] = molecular target: Platelet-derived growth factor receptor alpha (Homo sapiens, UniProt P16234); assay: Inhibition of wild-type human partial length PDGFRA (V575 to D1002 residues) expressed in mammalian expression system using poly [Glu, Try] 4:1 as substrate in presence of [gamma-33P]ATP; in short: as §1
[4] = molecular target: ALK tyrosine kinase receptor (Homo sapiens, UniProt Q9UM73); assay: Inhibition of wild-type human partial length ALK (I1088 to E1409 residues) expressed in mammalian expression system using poly [Glu, Try] 4:1 as substrate in presence of [gamma-33P]ATP; in short: as §1
[5] = Selectivity ratio of EC50 for human AXL-negative BT474 cells to EC50 for mouse AXL-positive breast cancer cells; type: functional
In short: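 AXL− BT474 and AXL+ cells were each dosed with 8-point half-log series (0.03–100 μM) and read by PrestoBlue at day 5 (n = 2). EC50s were fitted for each line, and the ratio is EC50(AXL−)/EC50(AXL+).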

BT-474 = assay: Antiproliferative activity against human AXL-negative BT474 cells after 5 days by PrestoBlue assay; type: functional, cell-based; details: BT-474, 120 h
In short: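 8-point half-log dose–response, 0.03–100 μM. Cell viability read with PrestoBlue reagent at day 5. EC50 calculated from the curves. SD from n = 2. Screened alongside an AXL+ line, with foretinib as the positive control.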

Chain of Aurora kinase B (Q96GD4 whole entry, the tested form may be a part): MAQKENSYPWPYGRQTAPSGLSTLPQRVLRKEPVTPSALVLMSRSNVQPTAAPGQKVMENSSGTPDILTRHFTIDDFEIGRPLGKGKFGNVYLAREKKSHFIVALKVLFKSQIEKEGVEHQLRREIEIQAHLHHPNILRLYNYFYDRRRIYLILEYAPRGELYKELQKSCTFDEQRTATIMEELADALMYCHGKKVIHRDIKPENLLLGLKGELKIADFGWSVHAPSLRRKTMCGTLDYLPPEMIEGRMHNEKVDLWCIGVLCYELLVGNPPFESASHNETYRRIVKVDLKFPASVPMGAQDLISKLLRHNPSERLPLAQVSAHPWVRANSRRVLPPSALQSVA
Chain of Platelet-derived growth factor receptor alpha (P16234 whole entry, the tested form may be a part): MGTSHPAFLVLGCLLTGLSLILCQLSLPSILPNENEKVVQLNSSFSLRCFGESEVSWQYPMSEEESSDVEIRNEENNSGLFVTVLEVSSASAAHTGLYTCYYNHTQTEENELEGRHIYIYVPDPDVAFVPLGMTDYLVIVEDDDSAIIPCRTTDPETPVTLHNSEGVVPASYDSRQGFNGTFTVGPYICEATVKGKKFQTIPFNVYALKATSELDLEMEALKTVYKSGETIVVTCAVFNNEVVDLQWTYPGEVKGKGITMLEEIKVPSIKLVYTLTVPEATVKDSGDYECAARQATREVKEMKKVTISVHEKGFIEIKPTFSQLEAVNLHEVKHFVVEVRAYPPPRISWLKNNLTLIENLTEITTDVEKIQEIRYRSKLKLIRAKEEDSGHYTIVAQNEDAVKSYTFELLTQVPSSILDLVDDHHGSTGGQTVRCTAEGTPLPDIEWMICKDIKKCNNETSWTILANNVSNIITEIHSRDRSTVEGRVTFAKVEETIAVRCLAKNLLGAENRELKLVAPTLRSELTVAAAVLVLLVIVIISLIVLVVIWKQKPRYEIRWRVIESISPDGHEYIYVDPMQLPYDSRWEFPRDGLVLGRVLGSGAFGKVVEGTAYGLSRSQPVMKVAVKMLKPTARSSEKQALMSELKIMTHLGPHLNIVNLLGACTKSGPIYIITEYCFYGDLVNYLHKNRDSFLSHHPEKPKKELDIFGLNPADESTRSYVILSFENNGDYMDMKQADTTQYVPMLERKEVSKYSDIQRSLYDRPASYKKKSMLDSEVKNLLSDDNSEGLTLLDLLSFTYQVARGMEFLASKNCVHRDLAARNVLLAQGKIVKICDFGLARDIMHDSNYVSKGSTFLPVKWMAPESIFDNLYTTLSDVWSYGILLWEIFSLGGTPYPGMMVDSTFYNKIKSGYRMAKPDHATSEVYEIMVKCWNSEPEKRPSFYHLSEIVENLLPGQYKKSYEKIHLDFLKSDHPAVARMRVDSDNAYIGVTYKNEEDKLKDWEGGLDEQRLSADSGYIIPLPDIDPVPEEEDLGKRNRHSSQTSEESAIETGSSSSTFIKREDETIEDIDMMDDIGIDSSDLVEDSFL
Chain of Epidermal growth factor receptor (P00533 whole entry, the tested form may be a part): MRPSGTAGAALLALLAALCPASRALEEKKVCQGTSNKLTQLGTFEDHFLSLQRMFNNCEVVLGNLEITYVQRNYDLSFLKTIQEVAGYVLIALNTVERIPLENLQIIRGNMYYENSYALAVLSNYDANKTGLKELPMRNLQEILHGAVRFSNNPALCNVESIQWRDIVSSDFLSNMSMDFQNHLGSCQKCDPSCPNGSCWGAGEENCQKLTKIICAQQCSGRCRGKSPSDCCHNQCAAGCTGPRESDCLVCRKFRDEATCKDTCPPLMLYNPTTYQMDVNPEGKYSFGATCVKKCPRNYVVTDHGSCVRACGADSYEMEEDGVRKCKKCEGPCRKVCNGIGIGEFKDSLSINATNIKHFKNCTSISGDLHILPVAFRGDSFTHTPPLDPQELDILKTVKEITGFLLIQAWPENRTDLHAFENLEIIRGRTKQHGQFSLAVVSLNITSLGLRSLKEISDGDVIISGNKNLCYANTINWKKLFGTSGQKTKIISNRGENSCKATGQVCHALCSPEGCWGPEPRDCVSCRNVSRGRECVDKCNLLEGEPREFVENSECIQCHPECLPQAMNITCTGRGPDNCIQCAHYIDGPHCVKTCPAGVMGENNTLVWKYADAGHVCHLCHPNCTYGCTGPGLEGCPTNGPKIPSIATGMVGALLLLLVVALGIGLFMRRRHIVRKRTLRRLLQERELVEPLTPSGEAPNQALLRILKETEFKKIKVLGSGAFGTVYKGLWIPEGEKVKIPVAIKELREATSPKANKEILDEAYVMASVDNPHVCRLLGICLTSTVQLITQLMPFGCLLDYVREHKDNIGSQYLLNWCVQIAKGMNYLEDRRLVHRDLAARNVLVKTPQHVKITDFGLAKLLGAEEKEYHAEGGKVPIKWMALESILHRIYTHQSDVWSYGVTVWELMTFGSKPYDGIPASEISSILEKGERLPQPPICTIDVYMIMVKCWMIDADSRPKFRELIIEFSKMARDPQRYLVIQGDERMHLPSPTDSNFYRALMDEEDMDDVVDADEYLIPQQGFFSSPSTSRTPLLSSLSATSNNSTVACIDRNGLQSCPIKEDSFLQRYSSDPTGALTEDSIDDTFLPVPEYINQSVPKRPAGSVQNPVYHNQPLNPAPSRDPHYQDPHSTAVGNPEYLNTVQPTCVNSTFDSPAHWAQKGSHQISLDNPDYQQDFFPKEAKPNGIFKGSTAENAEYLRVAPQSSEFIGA
Chain of ALK tyrosine kinase receptor (Q9UM73 whole entry, the tested form may be a part): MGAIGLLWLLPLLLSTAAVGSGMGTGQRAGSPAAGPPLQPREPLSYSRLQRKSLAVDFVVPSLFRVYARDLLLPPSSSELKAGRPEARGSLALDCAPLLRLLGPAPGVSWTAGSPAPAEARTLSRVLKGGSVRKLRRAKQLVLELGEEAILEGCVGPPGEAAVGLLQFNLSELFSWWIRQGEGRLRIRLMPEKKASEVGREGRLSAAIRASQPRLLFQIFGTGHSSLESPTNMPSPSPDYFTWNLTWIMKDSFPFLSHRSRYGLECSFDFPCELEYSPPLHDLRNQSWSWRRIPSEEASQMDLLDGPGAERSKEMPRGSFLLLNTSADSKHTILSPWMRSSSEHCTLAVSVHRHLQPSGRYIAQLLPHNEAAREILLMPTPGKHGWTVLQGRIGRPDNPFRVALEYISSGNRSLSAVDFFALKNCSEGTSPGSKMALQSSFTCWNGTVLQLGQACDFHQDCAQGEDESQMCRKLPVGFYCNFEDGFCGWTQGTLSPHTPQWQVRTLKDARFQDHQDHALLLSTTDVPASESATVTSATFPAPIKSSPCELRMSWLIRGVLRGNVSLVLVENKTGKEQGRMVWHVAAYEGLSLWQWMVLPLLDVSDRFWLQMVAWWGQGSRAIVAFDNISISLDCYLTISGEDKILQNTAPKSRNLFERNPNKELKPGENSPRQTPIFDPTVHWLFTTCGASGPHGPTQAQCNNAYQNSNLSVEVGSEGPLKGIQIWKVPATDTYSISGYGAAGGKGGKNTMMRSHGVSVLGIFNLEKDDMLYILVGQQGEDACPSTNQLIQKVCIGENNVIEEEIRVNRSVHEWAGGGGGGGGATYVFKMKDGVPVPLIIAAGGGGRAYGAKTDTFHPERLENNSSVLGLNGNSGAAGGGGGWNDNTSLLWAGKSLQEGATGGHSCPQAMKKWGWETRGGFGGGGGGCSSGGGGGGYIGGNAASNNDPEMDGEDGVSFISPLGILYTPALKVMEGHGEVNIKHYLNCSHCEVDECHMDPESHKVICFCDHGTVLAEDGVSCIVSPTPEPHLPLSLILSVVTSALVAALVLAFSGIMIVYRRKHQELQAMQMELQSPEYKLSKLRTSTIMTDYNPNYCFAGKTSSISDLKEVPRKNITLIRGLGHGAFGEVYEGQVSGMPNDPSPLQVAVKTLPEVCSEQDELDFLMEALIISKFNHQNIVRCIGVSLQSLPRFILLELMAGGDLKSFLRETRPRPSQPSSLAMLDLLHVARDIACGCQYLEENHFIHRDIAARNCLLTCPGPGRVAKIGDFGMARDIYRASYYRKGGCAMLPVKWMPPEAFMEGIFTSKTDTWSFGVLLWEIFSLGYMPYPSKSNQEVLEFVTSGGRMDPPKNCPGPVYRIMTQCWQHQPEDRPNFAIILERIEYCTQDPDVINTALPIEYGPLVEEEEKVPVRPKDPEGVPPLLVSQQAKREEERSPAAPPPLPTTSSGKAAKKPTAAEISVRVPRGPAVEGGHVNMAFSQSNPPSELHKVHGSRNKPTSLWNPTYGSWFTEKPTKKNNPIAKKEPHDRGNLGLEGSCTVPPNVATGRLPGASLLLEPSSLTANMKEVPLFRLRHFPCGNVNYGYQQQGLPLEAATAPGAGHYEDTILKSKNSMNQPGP

EC50 (BT-474) [nM]	SMILES	IC50 [1] [nM]	IC50 (Aurora kinase B) [nM]	IC50 [2] [µM]	IC50 [3] [nM]	IC50 [4] [nM]	Ratio EC50 [5]
–	CNc1ncc2c(-c3ccc(N4CCN(C)CC4)nc3)nn(CC3CCCC3)c2n1	12	170	> 10	990	190	–
1640	CNc1ncc2c(-c3ccc(N4CCNCC4)nc3)nn(CC3CCCC3)c2n1	–	–	–	–	–	2
–	Nc1nc(Nc2ccc3c(c2)CC[C@@H](N2CCCC2)CC3)nn1-c1cc2c(nn1)-c1ccccc1CCC2 [BEMCENTINIB]	2	100	3.9	20	530	–
–	CNc1ncc2c(-c3ccc(N4CCNCC4)cc3)nn(Cc3cn(Cc4ccccc4)nn3)c2n1	–	–	–	–	–	<1

Source: ChEMBL document CHEMBL4184298, “Development of Potent Inhibitors of Receptor Tyrosine Kinases by Ligand-Based Drug Design and Target-Biased Phenotypic Screening” (J Med Chem, 2018)
